Key:
Format in all cases: cell-based
[1] = Cytotoxicity against mouse BMDC cells up to 10 uM after overnight incubation by MTT assay
Outline: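 BMDC (10^5/well) incubated 18 h with graded concentrations alongside 0.5% DMSO vehicle and MPLA 1 μg/mL; cells lysed after overnight MTT incubation, absorbance 570 nm minus 650 nm reference. Triplicates, mean ± SEM, two independent experiments.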

[2] = target: Toll-like receptor 4 (Homo sapiens) (UniProt O00206); assay: Activation of TLR4 in human PBMC cells assessed as AUC of IL8 release at 10 uM after 18 hrs by ELISA relative to N-cyclohexyl-2-(4-oxo-3-phenyl-4,5-dihydro-3H-pyrimido[5,4-b]indol-2-ylthio)acetamide
Sequence of Toll-like receptor 4 (Homo sapiens) (O00206 whole entry): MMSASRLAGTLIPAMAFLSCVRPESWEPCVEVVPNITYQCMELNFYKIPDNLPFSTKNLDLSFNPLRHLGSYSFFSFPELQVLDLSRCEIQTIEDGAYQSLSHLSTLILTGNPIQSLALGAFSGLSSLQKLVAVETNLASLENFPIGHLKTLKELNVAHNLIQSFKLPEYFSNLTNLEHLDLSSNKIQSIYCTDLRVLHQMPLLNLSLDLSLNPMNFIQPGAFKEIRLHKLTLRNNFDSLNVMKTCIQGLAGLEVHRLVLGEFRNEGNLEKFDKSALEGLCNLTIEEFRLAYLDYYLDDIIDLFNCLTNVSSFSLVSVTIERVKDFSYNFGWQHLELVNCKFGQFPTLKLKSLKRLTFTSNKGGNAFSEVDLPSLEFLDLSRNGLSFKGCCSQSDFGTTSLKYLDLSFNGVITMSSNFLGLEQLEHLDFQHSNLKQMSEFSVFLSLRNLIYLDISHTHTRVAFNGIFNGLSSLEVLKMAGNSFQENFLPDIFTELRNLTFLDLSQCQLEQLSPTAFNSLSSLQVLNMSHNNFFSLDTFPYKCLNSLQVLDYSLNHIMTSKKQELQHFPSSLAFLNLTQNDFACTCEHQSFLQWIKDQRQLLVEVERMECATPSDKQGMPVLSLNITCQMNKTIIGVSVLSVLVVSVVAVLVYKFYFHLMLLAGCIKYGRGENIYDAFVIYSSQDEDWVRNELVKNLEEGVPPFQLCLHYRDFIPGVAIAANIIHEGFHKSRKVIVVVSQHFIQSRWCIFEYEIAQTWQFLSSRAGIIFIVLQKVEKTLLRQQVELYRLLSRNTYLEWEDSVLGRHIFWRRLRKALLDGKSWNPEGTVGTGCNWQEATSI
Outline: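 Human PBMC from buffy coats, 1 × 10^6/mL in complete RPMI, 18 h at 37 °C, 5% CO2 with compound at 10 μM; IL-8 in supernatant by ELISA, normalized to reference hit set at 100. LPS 10 ng/mL positive control.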

[3] = target: T1, Toll-like receptor 4 (Mus musculus) (UniProt Q9QUK6); assay: Activation of mouse TLR4 transfected in HEK293 cells after 18 hrs by SEAP assay relative to N-cyclohexyl-2-(4-oxo-3-phenyl-4,5-dihydro-3H-pyrimido[5,4-b]indol-2-ylthio)acetamide
T1 sequence (whole entry): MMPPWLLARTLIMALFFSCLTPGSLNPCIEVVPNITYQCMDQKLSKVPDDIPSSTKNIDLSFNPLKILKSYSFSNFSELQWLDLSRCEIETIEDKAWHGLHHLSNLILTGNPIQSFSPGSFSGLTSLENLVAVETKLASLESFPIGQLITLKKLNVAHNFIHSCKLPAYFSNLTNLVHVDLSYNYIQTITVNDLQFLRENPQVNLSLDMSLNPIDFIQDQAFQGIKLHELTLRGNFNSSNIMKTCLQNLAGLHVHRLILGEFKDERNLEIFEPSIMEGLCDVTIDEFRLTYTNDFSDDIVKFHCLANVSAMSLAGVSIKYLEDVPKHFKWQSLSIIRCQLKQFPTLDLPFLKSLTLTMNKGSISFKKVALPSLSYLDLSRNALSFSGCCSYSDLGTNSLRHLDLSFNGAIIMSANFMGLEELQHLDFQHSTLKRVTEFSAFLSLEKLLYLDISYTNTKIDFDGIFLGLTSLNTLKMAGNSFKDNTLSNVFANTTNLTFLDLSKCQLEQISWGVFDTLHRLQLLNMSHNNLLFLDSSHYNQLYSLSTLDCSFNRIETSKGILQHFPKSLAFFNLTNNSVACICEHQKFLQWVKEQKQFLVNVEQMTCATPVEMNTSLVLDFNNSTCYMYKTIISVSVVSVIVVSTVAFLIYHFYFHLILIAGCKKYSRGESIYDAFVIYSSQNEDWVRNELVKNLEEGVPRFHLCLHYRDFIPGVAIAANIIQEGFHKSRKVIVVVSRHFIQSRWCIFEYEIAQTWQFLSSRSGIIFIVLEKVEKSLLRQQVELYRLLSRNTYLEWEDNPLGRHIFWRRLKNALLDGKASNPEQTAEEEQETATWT
Outline: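 Mouse TLR4 HEK-Blue cells (2.5 × 10^4/well) given titrated doses 312 nM–10 μM for 18 h, 0.5% DMSO vehicle; SEAP at 630 nm. Percent-activity curves, AUC by trapezoid method, normalized to reference hit set at 100. LPS 10 ng/mL control.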

[4] = target: Toll-like receptor 4 (Homo sapiens) (UniProt O00206); assay: Activation of human TLR4 transfected in HEK293 cells after 18 hrs by SEAP assay relative to N-cyclohexyl-2-(4-oxo-3-phenyl-4,5-dihydro-3H-pyrimido[5,4-b]indol-2-ylthio)acetamide; parameters: concentration or dose not given beside the values
Outline: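 Human TLR4 HEK-Blue cells (2.5 × 10^4/well) given compound at 10 μM for 18 h, 0.5% DMSO vehicle; SEAP in supernatant read at 630 nm, normalized to reference hit set at 100. LPS 10 ng/mL positive control.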

[5] = target: T1, Toll-like receptor 4 (Mus musculus); assay: Activation of TLR4 in C57BL/6 mouse BMDC cells assessed as AUC of IP10 release at 5 uM after 18 hrs by ELISA relative to N-cyclohexyl-2-(4-oxo-3-phenyl-4,5-dihydro-3H-pyrimido[5,4-b]indol-2-ylthio)acetamide
[6] = target: T1, Toll-like receptor 4 (Mus musculus); assay: Activation of TLR4 in C57BL/6 mouse BMDC cells assessed as AUC of IL6 release after 18 hrs by ELISA relative to N-cyclohexyl-2-(4-oxo-3-phenyl-4,5-dihydro-3H-pyrimido[5,4-b]indol-2-ylthio)acetamide
Outline: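 C57BL/6 bone marrow DC, 10^5 cells/well in RPMI-10% FCS, 18 h at 37 °C with titrated doses 312 nM–10 μM; supernatant IL-6 by ELISA. Each curve converted to percent activity (background subtracted, plate-adjusted), AUC by trapezoid method, normalized to reference hit set at 100 per experiment. LPS 10 ng/mL positive control; 0.5% DMSO vehicle.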

Question: For `CCCn1c2ccccc2c2nc(SCC(=O)NC3CCCCC3)n(-c3ccccc3)c(=O)c21`, which Activity [1] is on record?
Answer: Non-toxic

Question: With `Cn1c2ccccc2c2nc(SCC(=O)NC3CCCCC3)n(-c3ccccc3)c(=O)c21` as the compound, how does the Activity [1] read?
Answer: Non-toxic

Question: What about the Activity [2] of the same compound?
Answer: 79%

Question: And the Activity [3]?
Answer: 100%

Question: And the Activity [4]?
Answer: 92%

Question: And the Activity [5]?
Answer: 99%

Question: What about the Activity [6] of the same compound?
Answer: 101%

Question: With `N#CCn1c2ccccc2c2nc(SCC(=O)NC3CCCCC3)n(-c3ccccc3)c(=O)c21` as the compound, how does the Activity [1] read?
Answer: Non-toxic

Question: What about the Activity [2] of the same compound?
Answer: 30%

Question: What about the Activity [3] of the same compound?
Answer: 55%

Question: What about the Activity [4] of the same compound?
Answer: 19%

Question: What about the Activity [5] of the same compound?
Answer: 64%

Question: What about the Activity [6] of the same compound?
Answer: 98%

Question: With `O=C(CSc1nc2c([nH]c3ccccc32)c(=O)n1-c1ccccc1)NC1CCCCCC1` as the compound, how does the Activity [2] read?
Answer: 118%

Question: And the Activity [3]?
Answer: 99%

Question: And the Activity [4]?
Answer: 100%

Question: And the Activity [5]?
Answer: 107%

Question: And the Activity [6]?
Answer: 126%

Question: Which results are given for `O=C(CSc1nc2c([nH]c3ccccc32)c(=O)n1C1CCCCC1)NC1CCCCC1`?
Answer: Activity [2]: 27%; Activity [3]: 56%; Activity [4]: 40%; Activity [5]: 61%; Activity [6]: 71%

Question: For `CCC(C)CCNC(=O)CSc1nc2c([nH]c3ccccc32)c(=O)n1-c1ccccc1` (stereo not drawn), which Activity [2] is on record?
Answer: 23%

Question: What about the Activity [3] of the same compound?
Answer: 29%

Question: What about the Activity [4] of the same compound?
Answer: 17%

Question: And the Activity [5]?
Answer: 45%

Question: And the Activity [6]?
Answer: 30%

Question: With `Cc1ccc(-n2c(SCC(=O)NC3CCCCC3)nc3c([nH]c4ccccc43)c2=O)cc1` as the compound, how does the Activity [2] read?
Answer: 6%

Question: And the Activity [3]?
Answer: 2%

Question: And the Activity [4]?
Answer: 2%

Question: And the Activity [5]?
Answer: < 1%

Question: What about the Activity [6] of the same compound?
Answer: < 1%

Source: ChEMBL document CHEMBL2384907, “Identification of substituted pyrimido[5,4-b]indoles as selective Toll-like receptor 4 ligands” (J Med Chem, 2013)
